Compound activity (PubChem BioAssay)
This is a sample that favours compounds with a hit; in the whole collection about 2.3% have one here.
STAT3 activator = IL-6 driven STAT3 reporter potentiators, primary screen, U3A cells, luciferase, luminescence, MLSCN library; IL-6 STAT3-luciferase reporter; 100% = signal with IL-6 EC80 alone; activation (% of control), % at 5.6 µM; 190,000 compounds, 0.91% hits; AID 871, 2007;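 active means activation above the screen-wide mean of compound activation plus 3 SD, cut at about 130% in these data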;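 further: 0% = background luminescence of wells with medium and substrate only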
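Material: STAT1-lacking human U3A cells, STAT3 luciferase reporter | Benchmarks: IL-6-only wells as 100% reference | Probe or stimulus: IL-6 (33 ng/mL) | Timing: Compound 1 h, then IL-6 6 h at 37 °C | Detection: Luminescence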
PPC-1+TRAIL kill = compounds killing PPC-1 cancer cells with TRAIL present, primary screen, TRAIL potentiator project, ATPLite luminescence, uHTS; PPC-1 cells + TRAIL, ATPLite viability luminescence; cell killing (% activity), % at 4 µM or 5 µM; 220,000 compounds, 0.41% hits; AID 1443, 2008;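 active means cell killing above 50% in the first pass at 4 µM, then a duplicate retest at 5 µM averaging 50% or more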;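 further: plate controls were cells with TRAIL plus DMSO for no effect and medium-only wells lacking cells for full effect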
STAT1 blocker = STAT1 signaling inhibitors, primary screen, cell-based, HTS, luciferase reporter; AID 920, 2007; inhibition, % at 5.5 µM; 200,000 compounds, 0.35% hits; NIH 3T3 STAT1-luciferase reporter, IFN-gamma, luminescence;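 active means inhibition above a set limit, the mean inhibition across all tested compounds plus 3 SD, cut at about 34% in these data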;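 further: 0% = IFN-gamma with DMSO and 100% = IFN-gamma with 300 µM nifuroxazide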
STAT3 inh = IL-6 driven STAT3 reporter inhibitors, primary screen, U3A cells, luciferase, luminescence, MLSCN library | IL-6 STAT3-luciferase reporter; host cell line lacks STAT1 | inhibition, % at 5.5 µM | 190,000 compounds, 0.89% hits | AID 862, 2007;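 active means inhibition above the mean inhibition across all screened compounds plus 3 SD, cut at about 44% in these data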;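 further: 0% = DMSO only wells and 100% = 100 µM nifuroxazide control wells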
C8 TRAIL sens = viability loss with TRAIL in NB7+C8 cells, primary screen, TRAIL sensitizer project, cell-based, ATPlite luminescence | inhibition (viability loss, TRAIL sensitization), % at 10 µM | 360,000 compounds, 1% hits | AID 624354, 2012;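 active means compounds causing at least 50% loss of cell viability in the single-dose screen, relative to plate controls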
HSP90 refold inh = HSP90 inhibitors, primary screen, cell lysate, luminescence | 290,000 compounds, 0.91% hits | Heat shock protein HSP 90 (rabbit reticulocyte lysate; luciferase refolding) | inhibition, % at 5.6 µM | AID 1789, 2009 | Rabbit reticulocyte lysate, luciferase refolding luminescence, 3 h;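 active means inhibition above the screen-wide mean plus 3 SD, computed separately per campaign, cut at about 16% in these data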;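 further: 0% = DMSO wells and 100% = 60 µM geldanamycin wells; inhibitors lower the luminescence because luciferase stays unfolded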
An asterisk follows results filed as active; x = not tested or not shown.

SMILES	STAT3 activator	PPC-1+TRAIL kill	STAT1 blocker	STAT3 inh	C8 TRAIL sens	HSP90 refold inh
CNC[C@H](Cc1ccccc1)NC[C@@H](Cc1cccc2ccccc12)NCCc1ccc(C)cc1	x	x	x	x	95*	0
COc1ccc(-c2cn3c(C)c(C(=O)N4CCN(c5ccc(F)cc5)CC4)sc3n2)cc1	104	9	2	0	5	68*
COC(=O)[C@@H](Cc1c[nH]c2ccccc12)NC(=O)CCC(=O)c1ccc(Br)cc1	x	x	x	x	-14	2
Cc1cc(=O)n(CCCc2ccccc2)[nH]1	x	x	x	x	23	x
Cc1cc(=O)[nH]c(NCc2ccccc2)n1	x	-4	x	x	-11	16*
CC(=O)Nc1ccc(S(=O)(=O)Nc2nc3ccccc3s2)cc1	118	14	2	-16	-15	4
COc1ccc(-c2cc(C(=O)O)c3ccccc3n2)c(OC)c1	102	4	2	1	-13	-2
Nc1ccc(C(=O)OCc2nc3c(ccc4ccccc43)[nH]2)cc1	136*	-5	-53	-39	25	-4
C/C(=N\NC(=O)c1cc(-c2cccc(OC(C)C)c2)nc2ccccc12)c1cccnc1	x	x	x	x	37	14
CC(C)CC(c1nnnn1Cc1ccccc1)N1CCN(C(=O)c2ccco2)CC1 (stereo not given)	102	5	3	0	17	2
O=Cc1nccc2ccccc12	x	x	x	x	10	x
COc1cc(/C=C/c2nc3ccccc3c(=O)[nH]2)cc(OC)c1OC	x	x	x	x	10	0
Cc1ccc(Sc2c(O)c3ccccc3n(C)c2=O)cc1	109	3	0	-9	0	-3
O=[N+]([O-])c1cc(S(=O)(=O)N2CCCCCC2)ccc1Cl	97	56*	11	8	-4	2
O=C(COc1ccccc1C(=O)c1cnn(-c2ccccc2)c1)Nc1ccccc1	102	47	-22	-8	60*	3
O=C(C1CCCN(c2ncnc3c2nc2n3CCCCC2)C1)N1CCN(c2ccc(F)cc2)CC1 (stereo not given)	x	x	x	x	-9	-6
C/C(=N\NC(=O)c1cc(-c2cccnc2)nc2ccccc12)c1ccc(O)cc1O	96	51*	4	5	9	-5
Cc1ccccc1-n1nc2c(c1NC(=O)/C=C\c1ccc3c(c1)OCO3)CSC2	107	-5	-1	-8	2	2
Cc1cc(NC(=O)/C=C/c2ccccc2Cl)n(-c2nc3ccccc3[nH]2)n1	95	58*	-3	9	74*	-1
O=c1[nH]c2ccccc2nc1/C=C(\O)c1cccs1	169*	14	-51	-84	37	-4
Nc1nc(N)c2cc(Sc3cccc(C(F)(F)F)c3)ccc2n1	x	x	x	x	73*	x
CCSC(=O)N(CC)CC(=O)Nc1c(CC)cccc1CC	108	6	-3	-4	4	1
COc1ccc(/C=N/NC(=O)c2ccc3c(c2)OCCO3)cc1[N+](=O)[O-]	94	16	-10	4	3	-2
O=C1CN(C(=O)Cn2ncc(Cl)c(Cl)c2=O)c2ccccc2N1	94	38	7	10	94*	2
COC(=O)c1ccc(Cl)c(NC(=O)c2ccc(-c3ccccc3)cc2)c1	136*	6	-1	-31	x	-2
SMILES	STAT3 activator	PPC-1+TRAIL kill	STAT1 blocker	STAT3 inh	C8 TRAIL sens	HSP90 refold inh
CCCn1c(SCC(=O)Nc2ccccc2Cl)n[nH]c1=O	x	-1	x	x	17	-2
COc1cccc(C(=O)O/N=C(\N)c2ccncc2)c1	99	18	-42	5	53*	0
Cc1cc(NC(=O)CSc2nnc(-c3ccc4c(c3)OCCO4)o2)no1	103	45	-3	-2	49*	13
O=c1c(Cl)c(Nc2cccc(Cl)c2)cnn1-c1nc2ccccc2s1	92	-3	-56	7	20	16*
CCOc1ccccc1NC(=O)c1nc(S(=O)(=O)Cc2ccccc2)ncc1Cl	x	x	x	x	96*	4
CC1CCCCN1C(=O)COc1ccc2ccc(=O)oc2c1 (stereo not given)	99	20	-1	9	-1	2
CCCCCCC[N+](CC)(CC)CCCCc1ccc(Cl)cc1	x	x	x	x	57*	x
CC(C)c1ccc(/C=C2\SC(=S)N(CCC(=O)N3CCCCC3CCO)C2=O)cc1 (stereo not given)	x	x	x	x	60*	11
Cn1c(CNc2ccc(Cl)cc2)nc2ccccc21	163*	12	-47	-71	26	6
CC(C)CNC(=O)COC(=O)c1ccc(F)cc1Cl	107	-5	-3	0	-2	-5
CC(C)(C)OC(=O)C[C@H]1C/C=C\C[C@@H](CC(=O)N(CCO)Cc2ccccc2)C(=O)N[C@@H](c2ccccc2)COC1=O	x	x	x	x	-1	x
COc1ccc(-c2cc(NC(C)=O)c3ncc(-c4ccc(F)cc4)n3c2)cc1OC	x	x	x	x	5	x
COc1cc(C(=O)OCC(=O)c2cc(C)n(CC3CCCO3)c2C)cc(OC)c1C (stereo not given)	x	x	x	x	7	x
Cc1ccc(-c2cc(C(=O)N/N=C/c3cccnc3)n[nH]2)o1	75	30	11	33	5	0
CCOc1ccc(NC(=O)CN(C)C(=O)C2CC(=O)N(CCc3ccc(OC)c(OC)c3)C2)cc1OCC (stereo not given)	x	x	x	x	2	x
CCCCCCCCOC(=O)c1cc([N+](=O)[O-])c(Sc2ncnc3nc[nH]c23)c([N+](=O)[O-])c1	x	x	x	x	67*	x
O=C(/C=C/c1ccc(OC(F)F)cc1)Nc1cccc(S(=O)(=O)NC2=NCCCCC2)c1	x	x	x	x	57*	-1
O=C(N=c1nc2ccccn2s1)c1ccccc1	x	84*	x	x	84*	x
Cc1sc2ncnc(N3CCN(c4ncccn4)CC3)c2c1C	83	1	10	23	6	-4
CCCCN(C(=O)CN1C(=O)C2CC=CCC2C1=O)c1c(N)n(CCC)c(=O)[nH]c1=O (stereo not given)	96	3	-3	10	3	2
COc1ccc(NC(=O)CSc2nc(N)c3cc4c(nc3n2)CCCC4)cc1	110	15	-6	-6	37	4
Cc1ccc(-c2nnc(-c3ccccc3Br)o2)cc1	x	x	x	x	58*	14
COc1ccc(-n2nc3cc(C)c(N)c(Br)c3n2)cc1	165*	41	-73	-69	34	2
N#Cc1cc([N+](=O)[O-])ccc1N1CCN(c2ccccc2O)CC1	94	9	-29	15	7	-1
Cc1nc2ccccc2n1C(C)c1nc2ccccc2n1CC(=O)c1ccsc1 (stereo not given)	x	x	x	x	13	x
CN(C)c1nc(N)nc(-c2nc3ccccc3s2)n1	180*	29	-38	-95	25	-2
